Measurements gathered from unrelated publications.
Each line is one published result; the experiments were not run side by side. ≈ marks a conversion by molar mass, not a printed value.

SMILES | target or system | test | test system | conditions | quantity | value
O=C1CCP(=S)(c2ccccc2)CC1 | HaCaT | cell growth or viability, MTT | – | 72 h | IC50 | 14.2 µM
CC[C@H](C)C[C@H](C)CCCCCCCCC(=O)N[C@H]1C[C@@H](O)[C@@H](NCCN)NC(=O)[C@@H]2[C@@H](O)CCN2C(=O)[C@H]([C@H](O)CCN)NC(=O)[C@H]([C@H](O)[C@@H](O)c2ccc(O)cc2)NC(=O)[C@@H]2C[C@@H](O)CN2C(=O)[C@H]([C@@H](C)O)NC1=O | Nakaseomyces glabratus | microbial growth, broth dilution | ATCC15126 | 48 h | MIC | 0.25 µg/mL (≈ 0.229 µM)
C#Cc1ccc(C=NNC(=O)c2cc(Br)cc(Br)c2O)c(O)c1 | Cryptococcus neoformans | microbial growth, broth dilution | – | pH 7.4 | MIC80 | 0.03 µg/mL (≈ 0.0685 µM)
CC[C@@]1(O)C(=O)OCc2c1cc1n(c2=O)Cc2cc3ccccc3nc2-1 | SNB-19 | cell growth or viability, SRB | – | 48 h | IC50 | 52.9 µM
C#Cc1ccc(C(=O)NN=Cc2c(O)cccc2C#C)cc1 | Cryptococcus neoformans | microbial growth, broth dilution | – | pH 7.4 | MIC80 | 0.015 µg/mL (≈ 0.052 µM)
S=P1(c2ccccc2)CCCCC1 | HaCaT | cell growth or viability, MTT | – | 72 h | IC50 | > 100 µM
O=C1CCc2cc(-c3cccc(OC(=O)[C@H]4[C@H](c5ccccc5)[C@@H](C(=O)O)[C@H]4c4ccccc4)c3)ccc2N1 | WI-38 | cell growth or viability, MTT | – | – | IC50 | 77 µM
N.N.[Cl][Pt][Cl] | HaCaT | cell growth or viability, MTT | – | 72 h | IC50 | 6.3 µM
C#Cc1cccc(C=NNC(=O)c2ccc(Br)c(Br)c2)c1O | Cryptococcus neoformans | microbial killing | – | – | MFC | 0.12 µg/mL (≈ 0.284 µM)
CC(=O)O[C@H]1C(=O)[C@@]2(C)[C@H]([C@H](OC(=O)c3ccccc3)[C@]3(O)C[C@H](OC(=O)[C@H](O)[C@@H](NC(=O)c4ccccc4)c4ccccc4)C(C)=C1C3(C)C)[C@]1(OC(C)=O)CO[C@@H]1C[C@@H]2O | HaCaT | cell growth or viability, CCK-8 | – | 12.5 µM, 72 h | inhibition | > 90%
N.N.[Cl][Pt][Cl] | Daudi | cell growth or viability, ATP luminescence | – | 72 h | IC50 | 0.86 µM
C#Cc1ccc(C=NNC(=O)c2ccc(Br)c(O)c2)c(O)c1 | Cryptococcus neoformans | microbial growth, broth dilution | – | pH 7.4 | MIC80 | 1 µg/mL (≈ 2.78 µM)
COc1cnc(OC)n2nc(NS(=O)(=O)c3c(OCC(F)F)cccc3C(F)(F)F)nc12 | HaCaT | cell growth or viability, CCK-8 | – | 50 µM, 72 h | inhibition | 0.69%
